Assay outcomes from PubChem BioAssay.
The list is not random: actives were taken first. Their share in the collection is about 3.5%.
STAT1 activator: STAT1 signaling activators, primary screen, cell-based, HTS, luciferase reporter | NIH 3T3 STAT1-luciferase reporter, IFN-gamma, luminescence; 100% = IFN-gamma alone, no compound | activation (% of control), % at 5.5 µM | actives 2.6% (n = 200,000) | AID 932, 2007;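 active = activation above the screen-wide mean activation plus 3 SD, cut at about 130% in these data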
Pf gametocyte: late stage P. falciparum gametocyte viability inhibitors, primary screen, ATP luminescence, HTS. inhibition, % at 10.9 µM. actives 0.065% (n = 150,000). P. falciparum stage V gametocytes, 24 h. AID 743093, 2013;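 active = inhibition above the mean plus 3 SD of compounds within the control limits, set per campaign, cut at about 38% in these data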
FLuc stim CS: FLuc activators, initial screening, artefact control for FLuc-dependent activation tests, biochemical, ATPlite luminescence | 200,000 tested, under 10 active | Luciferin 4-monooxygenase (Photinus pyralis), P08659 | ATPlite luciferase biochemical, 10 min; 0 = ATP-free wells, 1 = DMSO control | activation factor at 10 µM | AID 1027, 2008;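 active = luciferase activation factor, scaled between plate controls, of at least 2 with compound at 10 µM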
Target sequence (P08659 whole entry, looked up): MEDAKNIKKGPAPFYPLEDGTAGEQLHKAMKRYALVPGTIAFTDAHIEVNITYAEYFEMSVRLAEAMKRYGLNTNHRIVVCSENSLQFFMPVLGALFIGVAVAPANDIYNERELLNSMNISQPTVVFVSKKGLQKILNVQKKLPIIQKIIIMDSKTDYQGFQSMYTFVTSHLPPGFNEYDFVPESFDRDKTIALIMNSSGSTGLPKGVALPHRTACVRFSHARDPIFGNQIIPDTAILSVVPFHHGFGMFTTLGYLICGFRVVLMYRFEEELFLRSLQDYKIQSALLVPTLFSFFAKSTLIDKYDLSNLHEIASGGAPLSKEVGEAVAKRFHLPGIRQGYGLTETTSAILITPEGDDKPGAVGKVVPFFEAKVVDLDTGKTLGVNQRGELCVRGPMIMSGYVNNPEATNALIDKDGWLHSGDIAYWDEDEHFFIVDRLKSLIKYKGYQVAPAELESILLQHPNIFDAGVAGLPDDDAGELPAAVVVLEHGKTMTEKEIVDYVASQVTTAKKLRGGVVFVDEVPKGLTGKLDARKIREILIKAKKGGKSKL
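System: luciferase plus luciferin reagent, cell-free; medium: PBS as buffer for the ATP substrate; dosing: test compounds dosed from 2 mM stocks in 100% DMSO; timing: 10 min post-reagent at room temperature; measured by: luminescence measurement of luciferase light output; evaluation: luciferase activation, seen as luminescence increase over controls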
APP 5'UTR act: activators of APP 5'UTR luciferase reporter, primary screen, SH-SY5Y cells | SH-SY5Y APP 5'UTR luciferase reporter, luminescence; zero percent = DMSO vehicle wells | activation, % at 2 µM | AID 1276, 2008 | actives 1% (n = 190,000);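 active = activation above a set limit, based on mean plus 3 SD of controls, cut at about 140% in these data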
NF-kB neuron act: activators of NF-kB expression in neurons, primary screen, cell-based, HTS. fold change at 12.5 µM. actives 1.6% (n = 190,000). human neuronal cells, NF-kB reporter expression; stronger effect = higher value; in the data active = fold change above about 3.3
FLuc inh counter: firefly luciferase enzyme inhibitors, primary screen, artefact control for luciferase-based inhibitor screens, biochemical, luminescence, ATPLite. Luciferin 4-monooxygenase (Photinus pyralis), P08659. 10 min. inhibition, % at 10 µM. actives 1.5% (n = 200,000);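 active = inhibition above about 50% when tested at 10 µM, limit read from the data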
STAT1 act conf: STAT1 signaling activators, confirmation, cell-based, HTS, luciferase reporter; AID 1262, 2008; actives 97% (n = 1,200); activation (% of control), % at 5.7 µM; shares compounds with STAT1 activator; NIH 3T3 STAT1-luciferase reporter, IFN-gamma potentiation, luminescence; 100% = IFN-gamma EC80 alone, no compound;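 active = activation above a set limit carried over from the earlier primary STAT1 screen, cut at about 140% in these data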
NFkB act STAT1ct: NF-kB reporter activators, TNF-alpha stimulated, counter-screen for STAT1 activator project, cell-based, HEK293T, luciferase luminescence; shares compounds with STAT1 activator; 100% = TNF-alpha with vehicle only; activation (% of control), % at 5.7 µM; actives 43% (n = 1,200);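 active = activation above the mean of solvent-only control wells plus 3 SD, set per campaign, cut at about 130% in these data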;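 also: TNF-alpha given at a submaximal dose yielding about 80% of full reporter signal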
STAT3 act 2: STAT3 reporter activation by STAT1 hits, confirmation, counter-screen for STAT1 activator project, U3A cells, luciferase, luminescence; activation (% of control), % at 5.7 µM; AID 1316, 2008; shares compounds with STAT1 activator; IL-6; cells lack STAT1; 100 = IL-6 alone, no compound effect; actives 46% (n = 1,200);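 active = activation above the solvent-only control well mean plus 3 SD, set per plate batch, cut at about 110% in these data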;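 also: higher means more STAT3 reporter activation so hits are non-selective activators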
Hits are given with their value; – = inactive; · = no result shown.

SMILES | STAT1 activator | Pf gametocyte | FLuc stim CS | APP 5'UTR act | NF-kB neuron act | FLuc inh counter | STAT1 act conf | NFkB act STAT1ct | STAT3 act 2
CC(=O)Nc1sc2c(c1-c1nc3ccccc3s1)CCN(C(C)C)C2 | 285 | · | – | – | – | – | 202 | 191 | 202
O=C(CNC(=S)N(CCCN1CCOCC1)Cc1cccs1)N1CCCC1 | – | – | – | – | – | – | · | · | ·
Cc1cc(C(=O)CN2C(=O)c3ccccc3C2=O)c(C)n1C1CC1 | – | – | – | – | – | – | · | · | ·
CC1=CN2C(=N)/C(=C/c3ccc(C)o3)C(=O)N=C2S1 | 201.1 | – | – | 160.8 | 4.3 | 80.1 | 249.4 | 141.3 | –
C/C(=N\NC(=O)c1nn(C)c(C)c1Br)c1ccc(NC(=O)c2ccccc2F)cc1 | 156 | – | – | – | – | – | – | – | –
COC(=O)N/N=C/c1ccc(-c2cccc(Cl)c2)o1 | – | – | – | – | – | – | · | · | ·
c1ccc2sc(Nc3nc4cc5c(cc4s3)OCO5)nc2c1 | 187.0 | · | – | 195.0 | 4.65 | – | 264.0 | 149.4 | 123.8
CNC(=O)NC(=O)COC(=O)CCCOc1ccc(OC)cc1 | – | – | – | – | – | – | · | · | ·
CCOC(=O)c1c(C)nc2c3ccccc3ccn12 | 153.0 | · | – | 160.3 | 5.01 | 53.7 | 201.9 | – | 119.7
C=CCN=C(NC#N)SCc1ccccc1 | – | – | – | – | – | – | · | · | ·
O=C(/C=C\c1ccc2c(c1)OCO2)Nc1c2c(nn1-c1ccc(Cl)cc1)CSC2 | – | · | – | – | – | – | · | · | ·
O=C(O)c1ccc(-c2nc(-c3ccc(Cl)cc3)cs2)cc1 | 181 | – | – | 241 | 6.3 | – | 241 | 135 | 135
CC(=O)c1ccc(NC(=O)c2ccc(NC(=O)CCS(=O)(=O)c3cccs3)cc2)cc1 | 157 | – | – | – | – | – | 169 | – | 113
COc1cc(OC)cc(C(=O)N2CCN(C3CCC(C)CC3)CC2)c1 (stereo unspecified) | · | – | · | · | · | · | · | · | ·
COCCn1nnnc1C(CC(C)C)N1CCN(c2ccccc2)CC1 (stereo unspecified) | – | · | – | – | – | – | · | · | ·
Cc1ccc(C(=O)Nc2ccon2)cc1S(=O)(=O)N1CCCC1 | – | – | – | – | – | – | · | · | ·
O=C1CSC2(C(=O)N3CCCc4cccc2c43)N1c1cccc(C(F)(F)F)c1 (stereo unspecified) | – | · | – | – | – | – | · | · | ·
COc1ccc(-c2csc(-c3ccc(C(=O)O)cc3)n2)cc1 | 182 | – | – | – | 7.6 | – | 242 | 146 | 144
COc1cc(/C=N/NC(=O)C(=O)/C=C2\NC(C)(C)Cc3ccccc32)ccc1O | · | – | · | · | · | · | · | · | ·
Cc1nc(NC(=O)COC(=O)CCc2nc3ccccc3s2)c(Cl)cc1Cl | – | – | – | – | – | – | · | · | ·
O=C(Nc1ccc2c(c1)CCC2)c1ccccc1F | 179 | – | – | 183 | 8.3 | 62 | 222 | – | –
C(=N\N=C\c1cccs1)/c1cccs1 | 166.8 | – | – | – | – | 83.3 | 189.1 | – | –
O=C1OC(Cc2ccccn2)C(O)=C1C1=NCCCCN1 (stereo unspecified) | 152 | – | – | – | – | – | 151 | – | 114
CCC1CCC(NC(=O)Nc2cccc(OC)c2)CC1 (stereo unspecified) | 159 | – | – | 158 | 4.5 | – | 168 | – | 123
Cc1cccc2nc(COc3ccc(-c4ccccc4)cc3)cn12 | 162.6 | · | – | – | – | – | 168.0 | – | 115.3
SMILES | STAT1 activator | Pf gametocyte | FLuc stim CS | APP 5'UTR act | NF-kB neuron act | FLuc inh counter | STAT1 act conf | NFkB act STAT1ct | STAT3 act 2
Cc1cccn2cc(-c3ccc(S(=O)(=O)N4CCCCC4)cc3)nc12 | – | – | – | – | – | – | · | · | ·
CCOC(=O)c1sc(Nc2nc3cc4c(cc3s2)OCO4)cc1C | – | · | – | – | – | – | · | · | ·
Cc1ccc(N=C/C(C(=O)C(F)(F)F)=C(\O)c2ccco2)cc1Cl | 182.7 | · | – | 135.7 | 6.07 | – | 221.2 | – | 143.9
C/C(=N\NC(=O)c1csc(C)c1C)c1ccc(C)s1 | – | – | – | – | – | – | · | · | ·
Oc1ccc(Cl)cc1-c1cc(-c2ccco2)[nH]n1 | – | – | – | – | – | – | · | · | ·
O=C(Cc1nc2ccccc2[nH]c1=O)c1ccccc1 | 175.4 | – | – | 160.0 | – | 58.0 | 196.2 | – | 154.8
COc1cc(S(=O)(=O)NC2CCCCC2)c(C)cc1C | – | – | – | – | · | – | · | · | ·
CC(=O)Nc1ccc(-c2csc(Nc3ncccn3)n2)cc1 | 155 | – | – | 141 | – | – | 168 | – | 111
Cc1cccc(-c2nc(CS(=O)CC(=O)NC3CCCC3)c(C)o2)c1 (stereo unspecified) | – | · | – | – | – | – | · | · | ·
CC(=Nc1ccccc1)c1sc2ccccc2c1O | 190.5 | – | – | – | 6.31 | 60.8 | 228.0 | 133.3 | 150.5
COc1ccc(CNc2ccc3c(c2)nc(C)n3C)cc1 | 150.6 | · | – | – | – | – | 168.3 | – | 115.5
CC(=O)Nc1ccc2nc(-c3ccccc3)cn2c1 | 154.7 | – | – | 169.7 | 7.61 | 70.0 | 198.5 | – | –
COc1ccc(C(=O)Nc2ccc3cn[nH]c3c2)c(OC)c1 | 164.0 | – | – | – | – | – | 185.2 | 133.6 | 116.0
COc1ccc(/C=C/C(=O)Nc2ccccc2)cc1OC | 152 | – | – | – | – | – | 163 | – | –
COc1ccccc1/C=C/C(=O)Nc1ccc2c(c1)OCCO2 | 179 | · | – | – | 8.4 | 85 | 238 | – | –
CCOC(=O)CNC(=O)CSc1nc2nc(C)c(Br)cc2[nH]1 | – | – | – | – | – | – | · | · | ·
CCc1ccccc1N(CC(=O)NC(C)c1ccccc1)S(C)(=O)=O (stereo unspecified) | · | – | · | · | · | · | · | · | ·
Cc1ccc(Nc2nc3ccccc3s2)c(C)c1 | 182.3 | – | – | 167.6 | 6.37 | 65.6 | 220.2 | – | –
